Active and inactive are the calls of the source. The calls are words filed in the database; no cut-off is given here.
Tests used:
[1] = Oral bioavailability in CD1 mouse at 10 mg/kg measured after 0.03 to 24 hrs by UHPLC-TOF method; format: ADME, organism-based; conditions: in vivo, time 0.03-24 hrs
Method in brief: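 Male CD-1 mice, acclimatized and individually housed, dosed IV and PO as amorphous-solid suspension. Terminal cardiac-puncture blood into heparinized tubes on wet ice, centrifuged at 4 °C within 15 min; plasma snap-frozen at −20 °C. IV arm sampled 2 min–24 h, oral arm 5 min–24 h. Plasma analysed by UHPLC-quadrupole-TOF MS.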

[2] = Half life in CD1 mouse at 10 mg/kg, po measured after 0.083 to 24 hrs by UHPLC-TOF method; format: ADME, organism-based; conditions: in vivo, time 0.083-24 hrs
[3] = Half life in Sprague-Dawley rat at 10 mg/kg, po measured after 0.25 to 24 hrs by UHPLC-TOF method; format: ADME, organism-based; conditions: in vivo, time 0.25-24 hrs
[4] = Protein binding in dog plasma assessed as unbound fraction at 5 uM by LC-MS/MS analysis based equilibrium dialysis method; format: ADME, cell-free, Canis lupus familiaris
[5] = Clearance in Beagle dog at 0.3 mg/kg, iv measured after 0.03 to 24 hrs by UHPLC-TOF method; format: ADME, organism-based, Canis lupus familiaris; conditions: in vivo, time 0.03-24 hrs
[6] = Half life in rat hepatocytes at 3 uM measured up to 60 mins by LC-MS/MS analysis; format: ADME, cell-based, Hepatocyte
[7] = Clearance in Sprague-Dawley rat at 1 mg/kg, iv administered […] measured after 0.02 to 24 hrs by tandem liquid chromatography/mass spectrometry; format: ADME, organism-based; conditions: in vivo, time 0.02-24 hrs
Human orthopneumovirus [8] = experiment: Antiviral activity against Respiratory syncytial virus A Memphis 37b infected in human assessed as reduction in mean AUC of viral load at 350 mg administered twice daily administered for 5 days by cell-based infectivity assay; format: functional; design: scale not given: the % may be the effect or the level left; conditions: time 5 day
Method in brief: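 Healthy adult volunteers aged 18–45 with low serum pre-existing RSV-specific antibodies were challenged on day zero with about 4 log10 PFU of RSV-A Memphis 37b. Subjects were randomized into 3 equal groups: 200 mg, 350 mg or placebo twice daily for 5 days, begun after infection was confirmed. Viral load in nasal wash was measured by RT-qPCR or by cell-based infectivity assay, and AUC was compared with placebo.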

[9] = Half life in human hepatocytes at 3 uM measured up to 60 mins by LC-MS/MS analysis; format: ADME, cell-based, Hepatocyte
[10] = Half life in CD1 mouse at 1 mg/kg, iv measured after 0.03 to 24 hrs by UHPLC-TOF method; format: ADME, organism-based; conditions: in vivo, time 0.03-24 hrs
Rattus norvegicus = species on record: Rattus norvegicus; experiment: Toxicity in rat by micronucleus test; format: functional, organism-based
[11] = Induction of toxicity in human at 175 to 350 mg; conditions: dose 175-350 mg
[12] = Protein binding in human plasma assessed as unbound fraction at 5 uM by LC-MS/MS analysis based equilibrium dialysis method; format: ADME, cell-free
[13] = Tmax in Sprague-Dawley rat at 50 mg/kg, po measured after 0.02 to 24 hrs by UHPLC-TOF method; format: ADME, organism-based; conditions: in vivo, time 0.02-24 hrs
Human orthopneumovirus [14] = experiment: Antiviral activity against Respiratory syncytial virus A2 infected in Balb/C mouse assessed as reduction in viral titers in lung homogenates at 50 mg/kg, po treated 2 hrs prior to viral infection followed by compound redosing at 24 hrs and measured after 5 days post infection by plaque assay relative to control; format: functional, human respiratory syncytial virus; design: scale not given: the % may be the effect or the level left
Method in brief: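 Female Balb/C mice aged 7–8 weeks, 6 per group, received two oral doses 2 h before and 24 h after intranasal inoculation with 5 × 10⁶ pfu of RSV A2. Mice were euthanized on day 5. Lung homogenate titers were determined by plaque assay on Vero cells and expressed as a percentage of the control group.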

[15] = Cmax in CD1 mouse at 10 mg/kg, po measured after 0.083 to 24 hrs by UHPLC-TOF method; format: ADME, organism-based; design: route oral, time 0.083-24 hrs, dose 10 mg/kg; conditions: in vivo
[16] = Cytotoxicity against African green monkey Vero cells by MTT assay; format: cell-based; conditions: chlorocebus sabaeus
Method in brief: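 Viability was assessed by MTT after culture with compound at 0.01 nM to 100 μM, run in parallel with plaque reduction assays. Values are the average of at least two testing occasions.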

Human orthopneumovirus [17] = experiment: Antiviral activity against Respiratory syncytial virus A Memphis 37b infected in human assessed as reduction in nasal mucus weight at 200 to 350 mg administered twice daily administered for 5 days; format: functional, organism-based; conditions: dose 200-350 mg, time 5.0 day
Method in brief: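 Healthy adult volunteers aged 18–45, with low pre-existing RSV antibody levels, were challenged on day 0 with about 4 log10 PFU RSV-A Memphis 37b. After infection was confirmed, they were randomised to 200 mg, 350 mg or placebo twice daily for 5 days. Post hoc analysis compared mean daily nasal mucus weight with placebo.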

[18] = Antiviral activity against Respiratory syncytial virus B by Plaque reduction assay; format: functional
Method in brief: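 RSV A and B laboratory strains and low-passage clinical isolates were used to infect Vero or HepG2 cultures for 48 h with compound at 0.01 nM to 100 μM. Plaques were then detected by immunostaining.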

[19] = Cardiotoxicity in guinea pig assessed as effect on QT interval; format: toxicity, Cavia porcellus
[20] = Half life in Beagle dog hepatocytes at 3 uM assessed per million cells measured up to 60 mins by LC-MS/MS analysis; format: ADME, cell-based, Canis lupus familiaris, Hepatocyte
[21] = Induction of adverse effect in human infected with Respiratory syncytial virus A Memphis 37b assessed as nausea at 200 to 350 mg administered twice daily administered for 5 days; conditions: in vivo, 120 h, dose 200-350 mg, time 5 day
Method in brief: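 Challenge study in healthy adults aged 18–45 inoculated with about 4 log10 PFU of RSV-A Memphis 37b. Dosing was 200 or 350 mg twice daily for 5 days after infection was confirmed. Adverse events were monitored daily. ECG, physical examination and urinalysis were done at prespecified time points.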

[22] = Half life in Sprague-Dawley rat liver microsomes preincubated followed by NADPH addition and measured up to 45 mins by LC-MS/MS analysis; format: ADME, Microsome
[23] = Cmax in Sprague-Dawley rat at 5 mg/kg, po administered via gavage measured after 0.02 to 24 hrs by tandem liquid chromatography/mass spectrometry; format: ADME, organism-based; design: route oral, dose 5 mg/kg, time upper 24 hrs, time lower 0.02 hrs; conditions: in vivo
Method in brief: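 Male Sprague–Dawley rats weighing 200–250 g, 3 per route, were used. The i.v. bolus was 1 mg/kg at 1 mg/mL in 40:60 dimethylacetamide/saline. Oral gavage doses were 5 or 10 mg/kg at 5 mg/mL in 1% methyl cellulose with 0.1% Tween 80. Heparinized blood was taken at 0.02–24 h (ten time points). Plasma was analyzed by LC-MS/MS after acetonitrile precipitation.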

[24] = Oral bioavailability in Sprague-Dawley rat at 10 mg/kg administered via gavage measured after 0.02 to 24 hrs by tandem liquid chromatography/mass spectrometry; format: ADME, organism-based; conditions: in vivo, time 0.02-24 hrs
Method in brief: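 Male Sprague–Dawley rats (200–250 g), 3 per route. IV bolus at 1 mg/kg, 1 mg/mL in 40:60 dimethylacetamide/saline; oral gavage at 5 or 10 mg/kg, 5 mg/mL in 1% methyl cellulose, 0.1% Tween 80 in water. Serial blood at 0.02–24 h (ten points) into heparin, spun at 4 °C, plasma frozen; acetonitrile protein precipitation, ESI LC-MS/MS with matrix curve and internal standards.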

Salmonella typhimurium = experiment: Genotoxicity in Salmonella typhimurium by Ames test; format: functional, organism-based; conditions: Salmonella enterica subsp. enterica serovar Typhimurium
[25] = Intrinsic clearance in human hepatocytes at 3 uM assessed per million cells measured up to 60 mins by LC-MS/MS analysis; format: ADME, cell-based, Hepatocyte; conditions: read-out: CLH
[26] = Intrinsic clearance in human liver microsomes preincubated followed by NADPH addition and measured up to 45 mins by LC-MS/MS analysis; format: ADME, Microsome

## NCc1ccc2c(c1)nc(CN1C(=O)C3(CC3)c3ccc(F)cc31)n2CCCC(F)(F)F [SISUNATOVIR]
[1]
  bioavailability: 46.4%
[2]
  half-life: 186 min
[3]
  half-life: 594 min
[4]
  fraction unbound at 5 µM: 0.27
[5]
  clearance: 17.8 mL/min/kg
[6]
  half-life at 3 µM: 93 min
[7]
  clearance: 164 mL/min/kg
Human orthopneumovirus [8]
  Activity: 68.6%
[9]
  half-life at 3 µM: 211 min
[10]
  half-life: 252 min
Rattus norvegicus
  Activity: Not toxic
[11]
  Activity: Non-Toxic
[12]
  fraction unbound at 5 µM: 0.67
[13]
  Tmax: 5.3 h
Human orthopneumovirus [14]
  Activity: 98%
[15]
  Cmax: 224 ng/mL
[16]
  CC50: > 4 µM
Human orthopneumovirus [17]
  Activity: Active
[18]
  IC50: 1 nM
[19]
  Activity: Toxic
[20]
  half-life at 3 µM: 580 min
[21]
  Activity: Toxic
[22]
  half-life: 80 min
[23]
  Cmax: 74.2 ng/mL
[24]
  bioavailability: 102%
Salmonella typhimurium
  Activity: Not toxic
[25]
  hepatocyte CLint at 3 µM: 6.58 µL/min/1e6 cells
[26]
  intrinsic clearance (CLint): 44 µL/min

From ChEMBL document CHEMBL4825662 (J Med Chem, 2021)
